What was measured:
[1] = HPLC analysis of SIRT6 binding to NAD+; settings: 10 µM SIRT6 incubated with 10 µM NAD+, 10 kDa cutoff membrane
Outline: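 SIRT6 (10 µM; WT, G60A or H133Y) was incubated with 10 µM NAD+ in 25 mM Tris-HCl pH 8.0, 50 mM NaCl for 30 min at room temperature. The mix was diluted to 500 µL and spun through a 10 kDa membrane (15,000 g, 20 min). The filtrate (unbound NAD+) was lyophilized, redissolved in water and quantified by HPLC.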

TNFα = assay: ELISA analysis of TNFα secretion in MEFs; assay type: cell-based, Human; settings: SIRT6 stably expressed in Sirt6 KO MEFs
RPL17 and RPS7 = RPL17 and RPS7 in exosomes from MEFs; assay type: cell-based, mouse; settings: exosomes from Sirt6 KO MEFs expressing SIRT6
Outline: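 MEFs at 90% confluence were washed with PBS and serum-free DMEM, then conditioned in serum-free medium for 12 h. Medium was cleared at 500 g (5 min) and 3,000 g (20 min), then passed through a 0.2 µm filter. Filtrate was ultracentrifuged at 100,000 g for 2 h, and pellets were washed, re-pelleted and lysed in NP-40 buffer. Blots used RPL17/RPS7 antibodies (1:1000, 4 °C 12 h) with ECL detection.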

[2] = tested on: H3K9 palmitoyl, TNFα myristoyl and H3K9 octanoyl peptides; assay: Defatty-acylation assay on other fatty-acyl peptides; assay type: biochemical
H3K9 acetyl peptide = assay: Deacetylation assay, SIRT6 WT and mutants purified from E. coli; assay type: biochemical; settings: 2 µM SIRT6, 25 µM H3K9 acetyl peptide, 1 mM NAD+, 300 µM palmitic acid, 37°C, 2 hours
Outline: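 Full-length human SIRT6 (WT or mutant) was expressed from pET28a in E. coli BL21(DE3). Reactions (40 µL) contained 25 mM Tris-HCl pH 8.0, 50 mM NaCl and 1 mM DTT plus the listed components. They were quenched with an equal volume of cold acetonitrile and centrifuged. Supernatants were run on C18 HPLC using a water/acetonitrile 0.1% TFA gradient to quantify deacetylated H3K9 peptide.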

H3K9 myristoyl peptide [3] = assay: Defatty-acylation assay, SIRT6 purified from HEK 293T cells; assay type: biochemical; settings: 0.2 µM SIRT6 from HEK293T cells, 5 µM Myr-H3K9, 1 mM NAD+, 37°C, 60 min
Outline: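 SIRT6 WT or mutants were affinity-purified from HEK 293T lysates on anti-Flag gel, eluted with 3X FLAG peptide and buffer-exchanged on a 10 kDa membrane. Reaction buffer was 25 mM Tris-HCl pH 8.0, 50 mM NaCl, 1 mM DTT. Reactions were quenched with cold acetonitrile and centrifuged, and supernatants were analysed by C18 reverse-phase HPLC (water/acetonitrile, 0.1% TFA) for H3K9 peptide formation.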

H3K9 myristoyl peptide [4] = assay: Demyristoylation steady-state kinetics; assay type: biochemical
[5] = tested on: SIRT6 (self ADP-ribosylation); assay: In vitro mono-ADP-ribosylation assay; assay type: biochemical, human; settings: 2.5 µM SIRT6, 50 µM 6-alkyne-NAD, 30°C, 30 min
Outline: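 Reactions contained SIRT6 WT or mutants in 25 mM Tris-HCl pH 8.0, 50 mM NaCl, 1 mM DTT, with NAD+ replacing 6-alkyne-NAD as negative control. Click chemistry with BODIPY-N3, TBTA, CuSO4 and TCEP ran 30 min at room temperature. Samples were boiled in SDS buffer, separated on 12% SDS-PAGE and destained 2 h, and ADP-ribosylation was read as in-gel BODIPY fluorescence.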

[6] = NAD+ binding by intrinsic tryptophan fluorescence; settings: read-out: Kd for NAD^+ in the presence of H3K9 acetyl peptide, 1 mM H3K9 acetyl peptide
Outline: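 SIRT6 (3 µM) in 25 mM Tris-HCl pH 7.4, 150 mM NaCl, 10% glycerol was premixed with 1 mM tryptophan-free Ac-H3K9 and titrated with NAD+. Excitation was 295 nm with emission scanned 320–390 nm, using peak maxima. Fraction bound was (F−F0)/(Fsat−F0), and Kd came from a one-site quadratic binding fit with [E] = 3 µM.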

[7] = Thermal shift assay and tryptophan fluorescence emission spectra; assay type: physicochemical
[8] = tested on: acetyl-H3K9 and acetyl-H3K56; assay type: cell-based, Human; settings: flag-tagged SIRT6 overexpressed in SIRT6 KO 293T cells
Outline: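 Sirt6 KO HEK 293T cells in DMEM/10% heat-inactivated FBS were transiently transfected with SIRT6 WT, mutants or empty pCMV4a. Blots were probed with Ac-H3K9, Ac-H3K56 and histone H3 antibodies (1:5000; acetyl antibodies 4 °C 12 h), then secondary antibody (1:3000, 1 h RT). Detection was by ECL chemiluminescence; band intensities were quantified as mean ± s.d. of three replicates.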

[9] = tested on: IAP2, GLS, RPL3 and MnSOD; assay: mRNA levels of SIRT6-regulated genes in Sirt6 KO MEFs; assay type: cell-based, mouse; settings: SIRT6 overexpressed in Sirt6 KO MEFs
Sirt6 KO MEFs [10] = assay: Cell viability after glucose starvation; assay type: cell-based, mouse; settings: SIRT6 expressed in Sirt6 KO MEFs, glucose free medium 72 h
Outline: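 Stable SIRT6-expressing Sirt6 KO MEFs were selected with […] puromycin 48 h post-infection, with empty pCDH vector as control, and grown in DMEM/10% heat-inactivated FBS. Cells were seeded at 3,000/well and switched after 48 h to glucose-free DMEM/10% FBS for 72 h. They were then fixed in cold methanol, stained with 0.2% crystal violet, solubilized in 0.5% SDS/50% ethanol, and read at 550 nm.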

Sirt6 KO MEFs [11] = assay: Secreted and intracellular protein levels in MEFs; assay type: cell-based, mouse; settings: SIRT6 overexpressed in Sirt6 KO cells
Outline: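 MEFs at 90% confluence were washed with PBS and serum-free DMEM, then kept in serum-free DMEM for 12 h. Medium was cleared at 500 g (5 min) and 3,000 g (10 min) and concentrated on 10 kDa filters. Western blots were probed for VCP, RPL17, RPS7, COL5A1, COL6A1 and CXCL1 (1:1000, 4 °C 12 h), followed by secondary antibody (1:3000, 1 h RT) and ECL detection.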

Row | Substance | NAD^+ bound to SIRT6 [1] | TNFα secretion (TNFα) | RPL17 and RPS7 in exosomes (RPL17 and RPS7) | defatty-acylase activity on other fatty-acyl peptides [2] | H3K9 acetyl peptide hydrolyzed/converted to H3K9 peptide (H3K9 acetyl peptide) | defatty-acylase activity, substrate conversion (H3K9 myristoyl peptide [3]) | decrease of kcat of demyristoylation versus SIRT6 WT (H3K9 myristoyl peptide [4]) | increase of Km of demyristoylation versus SIRT6 WT (H3K9 myristoyl peptide [4]) | ADP-ribosyltransferase (ART) activity [5] | Kd [6] | stability and fluorescence with H3K9 myristoyl peptide ([7]; 0.1 mM H3K9 myristoyl peptide) | stability and fluorescence with H3K9 acetyl peptide ([7]; 1 mM H3K9 acetyl peptide) | thermal stability ([7]; without peptide, versus SIRT6 WT, 37 to 62 °C for 3 min) | H3K9 and H3K56 acetylation levels in cells [8] | transcriptional suppression of IAP2, GLS, RPL3 and MnSOD [9] | glucose starvation-caused cell death (Sirt6 KO MEFs [10]) | secreted levels of Group 1 proteins (RPL17, RPS7, VCP) (Sirt6 KO MEFs [11]) | secreted levels of Group 2 proteins (COL6A1, COL5A1, CXCL1) (Sirt6 KO MEFs [11])
1 | SIRT6 H133Y | 59 ± 3% | no effect on TNFα secretion | can be detected |  |  |  |  |  |  |  |  |  |  |  |  |  |  | 
2 | SIRT6 G60A | 2.0 ± 0.7% | promoted TNFα secretion | not in exosomes | robust defatty-acylase activities | approximately 1.8% | 25.6% | 1.9 fold | 1.8 fold | no observable ART activity | 634 ± 91 µM | became similar to those of SIRT6 WT | not affected | decreased thermal stability | no detectable deacetylase activity in cells | could not | neither SIRT6 G60A nor H133Y did | decreased the secreted levels to that in Sirt6 WT cells | restored the secreted levels to that in Sirt6 WT cells
3 | SIRT6 R65A |  |  |  |  |  |  |  |  | weak self ADP-ribosylation activities |  |  |  |  |  |  |  |  | 

From article PMC4955683 (Nature chemical biology, 2016)
